In article PMC4980721 (Cellular and molecular gastroenterology and hepatology, 2016):
“And” between values parts separate entries of the source, which are not always exact repeats. Equal values may be shown once.

Tests used:
SW480 cells = experiment: Cell binding assay, confocal microscopy; assay type: cell-based, human
Procedure, shortened: (§1)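 Cells grown in DMEM + 10% FBS + 1% penicillin/streptomycin at 37°C, 5% CO2, then seeded at ~0.5×10^6 cells/mL on coverslips. Next day, 10 µM Cy5.5-labeled test peptide or Cy5.5-labeled control peptide added for 1 h at 4°C. Fixed in 4% PFA 10 min RT, DAPI counterstain, confocal imaging. Intensities from 10 random cells in 3 independent images; one-way ANOVA.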

SW620 cells [1] = experiment: Cell binding assay, confocal microscopy; assay type: cell-based, human
Procedure, shortened: as §1

HCT116 cells = experiment: Cell binding assay, confocal microscopy; assay type: cell-based, human
claudin-1 (CLDN1) = experiment: siRNA knockdown of claudin-1 expression, peptide and antibody staining; assay type: cell-based, human; conditions: control and CLDN1 siRNA, confocal
Procedure, shortened: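 SW620 cells seeded at 0.2×10^6 cells/mL, transfected with DharmaFECT1 plus 25 nM CLDN1 SMARTpool or control siRNA for 72 h, then passaged onto coverslips. Knockdown checked by western blot. Staining: 5 µM Cy5.5-labeled peptide or control peptide 30 min at 4°C, then 4% PFA fixation; or methanol fixation, anti-CLDN1 5 µg/mL 1 h RT, AF488 secondary. Two-way ANOVA on average intensity (10 cells/slide, 2 slides/condition).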

SW620 cells [2] = experiment: Apparent association time constant by flow cytometry; assay type: binding, human; conditions: from k = 0.83 min^−1
[3] = system: human proximal colon FFPE specimens; experiment: Immunofluorescence of proximal human colon specimens with claudin-1 peptide; conditions: human proximal colon FFPE sections, 5 µM peptide 10 min at RT
Procedure, shortened: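 FFPE sections (5 µm) deparaffinized. Antigen retrieval: boiling 10 mM sodium citrate, 0.05% Tween, pH 6.0, then sub-boiling 15 min. Protein serum block 15 min RT. 5 µM Cy5.5-labeled peptide 10 min RT, then anti-claudin-1 (1:200) overnight and AF488 secondary (1:500) 1 h RT, DAPI mount. Equal exposure; mean intensity from three 20×20 µm² boxes within epithelium per image, avoiding saturation.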

Substance | binding to cell surface on confocal microscopy (SW480 cells) | binding to cell surface on confocal microscopy (SW620 cells [1]) | binding to cell surface on confocal microscopy (HCT116 cells) | binding / signal in SW620 cells transfected with siCL or siCLDN1 (claudin-1 (CLDN1)) | time constant / time scale for binding corresponding to k (SW620 cells [2]) | mean (±std) fluorescence intensity, SSA ([3]; n = 11 SSA) | mean (±std) fluorescence intensity, normal ([3]; n = 28 normal)
SPTSSRR [SPT*-Cy5.5] | minimal binding | minimal binding | minimal binding | minimal binding |  |  | 
RTSPSSR [RTS*-Cy5.5] |  |  |  |  | < 1.2 min and ~ 1.2 min | 20.1±13.3 | 9.1±6.0
